Measurements from ChEMBL document CHEMBL4819122, “Novel 4-(piperazin-1-yl)quinolin-2(1H)-one bearing thiazoles with antiproliferative activity through VEGFR-2-TK inhibition” (Bioorg Med Chem, 2021).
Activity calls are given as the source filed them. The rule behind the calls is not given here.

How the values were obtained:
[1] = test system: OVCAR-8; assay: Cytotoxicity against human OVCAR-8 assessed as growth inhibition at 10 uM by NCI protocol relative to control; assay type: functional; conditions: read-out: GI
How it was run: (§1)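 Run by NCI as a single-dose screen at 10 μM across the sixty-cell-line panel, which covers nine human tumour tissue types. The read-out is percent growth inhibition of treated cells relative to untreated cells.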

[2] = test system: CAKI-1; assay: Cytotoxicity against human Caki1 assessed as growth inhibition at 10 uM by NCI protocol relative to control; assay type: functional; conditions: read-out: GI; how it was run: as §1
[3] = test system: UACC-62; assay: Cytotoxicity against human UACC-62 assessed as growth inhibition at 10 uM by NCI protocol relative to control; assay type: functional; conditions: read-out: GI
How it was run: (§2)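 Run by the NCI under its standard protocol: one dose of 10 μM against a sixty-line panel from nine human tumour tissues. Result given as percent growth inhibition of treated cells relative to untreated cells.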

[4] = test system: U-251; assay: Cytotoxicity against human U251 assessed as growth inhibition at 10 uM by NCI protocol relative to control; assay type: functional; conditions: read-out: GI; how it was run: as §2
[5] = test system: OVCAR-4; assay: Cytotoxicity against human OVCAR-4 assessed as growth inhibition at 10 uM by NCI protocol relative to control; assay type: functional; conditions: read-out: GI; how it was run: as §1
[6] = test system: M14; assay: Cytotoxicity against human M14 assessed as growth inhibition at 10 uM by NCI protocol relative to control; assay type: functional; conditions: read-out: GI; how it was run: as §1
[7] = test system: HCC 2998; assay: Cytotoxicity against human HCC-2998 assessed as growth inhibition at 10 uM by NCI protocol relative to control; assay type: functional; conditions: read-out: GI; how it was run: as §1
[8] = test system: SK-MEL-28; assay: Cytotoxicity against human SK-MEL-28 assessed as growth inhibition at 10 uM by NCI protocol relative to control; assay type: functional; conditions: read-out: GI; how it was run: as §1
[9] = test system: 786-0; assay: Cytotoxicity against human 786-0 assessed as growth inhibition at 10 uM by NCI protocol relative to control; assay type: functional; conditions: read-out: GI; how it was run: as §1
[10] = test system: NCI/ADR-RES; assay: Cytotoxicity against human NCl/ADR-RES assessed as growth inhibition at 10 uM by NCI protocol relative to control; assay type: functional; conditions: read-out: GI; how it was run: as §1
[11] = test system: MDA-MB-435; assay: Cytotoxicity against human MDA-MB-435 assessed as growth inhibition at 10 uM by NCI protocol relative to control; assay type: functional, cell-based; how it was run: as §1
[12] = test system: SF-295; assay: Cytotoxicity against human SF-295 assessed as growth inhibition at 10 uM by NCI protocol relative to control; assay type: functional; conditions: read-out: GI; how it was run: as §1
[13] = test system: HL-60; assay: Cytotoxicity against human HL60 assessed as growth inhibition at 10 uM by NCI protocol relative to control; assay type: functional; conditions: read-out: GI; how it was run: as §1
[14] = test system: NCI-H460; assay: Cytotoxicity against human NCI-H460 assessed as growth inhibition at 10 uM by NCI protocol relative to control; assay type: functional; conditions: read-out: GI; how it was run: as §1
[15] = test system: HCT-116; assay: Cytotoxicity against human HCT-116 assessed as growth inhibition at 10 uM by NCI protocol relative to control; assay type: functional; conditions: read-out: GI; how it was run: as §1
[16] = test system: BT-549; assay: Cytotoxicity against human BT-549 assessed as growth inhibition at 10 uM by NCI protocol relative to control; assay type: functional; conditions: read-out: GI; how it was run: as §1
[17] = test system: SW-620; assay: Cytotoxicity against human SW-620 assessed as growth inhibition at 10 uM by NCI protocol relative to control; assay type: functional; conditions: read-out: GI; how it was run: as §2
[18] = test system: ACHN; assay: Cytotoxicity against human ACHN assessed as growth inhibition at 10 uM by NCI protocol relative to control; assay type: functional; conditions: read-out: GI; how it was run: as §1
[19] = test system: NCI-H522; assay: Cytotoxicity against human NCI-H522 assessed as growth inhibition at 10 uM by NCI protocol relative to control; assay type: functional; conditions: read-out: GI; how it was run: as §1
[20] = test system: NCI-H226; assay: Cytotoxicity against human NCI-H226 assessed as growth inhibition at 10 uM by NCI protocol relative to control; assay type: functional; conditions: read-out: GI; how it was run: as §1
[21] = test system: PC-3; assay: Cytotoxicity against human PC3 assessed as growth inhibition at 10 uM by NCI protocol relative to control; assay type: functional; conditions: read-out: GI; how it was run: as §1
[22] = test system: SR; assay: Cytotoxicity against human SR assessed as growth inhibition at 10 uM by NCI protocol relative to control; assay type: functional; conditions: read-out: GI; how it was run: as §2
[23] = test system: SF-539; assay: Cytotoxicity against human […] assessed as growth inhibition at 10 uM by NCI protocol relative to control; assay type: functional; conditions: read-out: GI; how it was run: as §1
[24] = test system: SNB-75; assay: Cytotoxicity against human SNB-75 assessed as growth inhibition at 10 uM by NCI protocol relative to control; assay type: functional; conditions: read-out: GI; how it was run: as §2
[25] = test system: Hs-578T; assay: Cytotoxicity against human HS 578T assessed as growth inhibition at 10 uM by NCI protocol relative to control; assay type: functional; conditions: read-out: GI; how it was run: as §1
[26] = test system: NCI-H322M; assay: Cytotoxicity against human NCI-H322M assessed as growth inhibition at 10 uM by NCI protocol relative to control; assay type: functional; conditions: read-out: GI; how it was run: as §1
[27] = test system: CCRF-CEM; assay: Cytotoxicity against human CCRF-CEM assessed as growth inhibition at 10 uM by NCI protocol relative to control; assay type: functional; conditions: read-out: GI; how it was run: as §1
[28] = test system: HT-29; assay: Cytotoxicity against human HT29 assessed as growth inhibition at 10 uM by NCI protocol relative to control; assay type: functional; conditions: read-out: GI; how it was run: as §1
[29] = test system: A549; assay: Cytotoxicity against human A549 assessed as growth inhibition at 10 uM by NCI protocol relative to control; assay type: functional; conditions: read-out: GI; how it was run: as §1
[30] = test system: MOLT-4; assay: Cytotoxicity against human MOLT-4 assessed as growth inhibition at 10 uM by NCI protocol relative to control; assay type: functional; conditions: read-out: GI; how it was run: as §1
[31] = test system: EKVX; assay: Cytotoxicity against human EKVX assessed as growth inhibition at 10 uM by NCI protocol relative to control; assay type: functional; conditions: read-out: GI; how it was run: as §1
[32] = test system: K562; assay: Cytotoxicity against human K-562 assessed as growth inhibition at 10 uM by NCI protocol relative to control; assay type: functional; conditions: read-out: GI; how it was run: as §1
[33] = test system: UACC-257; assay: Cytotoxicity against human UACC-257 assessed as growth inhibition at 10 uM by NCI protocol relative to control; assay type: functional; conditions: read-out: GI; how it was run: as §2
[34] = test system: IGROV-1; assay: Cytotoxicity against human IGROVI assessed as growth inhibition at 10 uM by NCI protocol relative to control; assay type: functional; conditions: read-out: GI; how it was run: as §1
[35] = test system: KM12; assay: Cytotoxicity against human KM12 assessed as growth inhibition at 10 uM by NCI protocol relative to control; assay type: functional; conditions: read-out: GI; how it was run: as §1
[36] = test system: NCI-H23; assay: Cytotoxicity against human NCI-H23 assessed as growth inhibition at 10 uM by NCI protocol relative to control; assay type: functional; conditions: read-out: GI; how it was run: as §1
[37] = test system: HCT-15; assay: Cytotoxicity against human HCT-15 assessed as growth inhibition at 10 uM by NCI protocol relative to control; assay type: functional; conditions: read-out: GI; how it was run: as §1
[38] = test system: DU-145; assay: Cytotoxicity against human DU-145 assessed as growth inhibition at 10 uM by NCI protocol relative to control; assay type: functional; conditions: read-out: GI; how it was run: as §1
[39] = test system: Malme-3M; assay: Cytotoxicity against human MALME-3M assessed as growth inhibition at 10 uM by NCI protocol relative to control; assay type: functional; conditions: read-out: GI; how it was run: as §1
[40] = test system: MCF7; assay: Cytotoxicity against human MCF7 assessed as growth inhibition at 10 uM by NCI protocol relative to control; assay type: functional; conditions: read-out: GI; how it was run: as §1
[41] = test system: RPMI-8226; assay: Cytotoxicity against human RPMI-8226 assessed as growth inhibition at 10 uM by NCI protocol relative to control; assay type: functional; conditions: read-out: GI; how it was run: as §1
[42] = test system: UO-31; assay: Cytotoxicity against human UO31 assessed as growth inhibition at 10 uM by NCI protocol relative to control; assay type: functional; conditions: read-out: GI; how it was run: as §2
[43] = test system: SK-MEL-5; assay: Cytotoxicity against human SK-MEL-5 assessed as growth inhibition at 10 uM by NCI protocol relative to control; assay type: functional; conditions: read-out: GI; how it was run: as §1

Cc1ccc(-c2csc(NC(=O)CN3CCN(c4cc(=O)[nH]c5ccc(F)cc45)CC3)n2)cc1
inhibition of growth at 10 µM [1]: 23.2% | inhibition of growth at 10 µM [2]: 52.6% | inhibition of growth at 10 µM [3]: 33.9% | inhibition of growth at 10 µM [4]: 44.4% | inhibition of growth at 10 µM [5]: 30.6% | inhibition of growth at 10 µM [6]: 27.5% | inhibition of growth at 10 µM [7]: 34.1% | inhibition of growth at 10 µM [8]: 17.8% | inhibition of growth at 10 µM [9]: 25.6% | inhibition of growth at 10 µM [10]: 38.4% | growth inhibition (GI) [11]: inactive | inhibition of growth at 10 µM [12]: 20.3% | inhibition of growth at 10 µM [13]: 40.6% | inhibition of growth at 10 µM [14]: 21.4% | inhibition of growth at 10 µM [15]: 45.2% | inhibition of growth at 10 µM [16]: 21.5% | inhibition of growth at 10 µM [17]: 37% | inhibition of growth at 10 µM [18]: 44.1% | inhibition of growth at 10 µM [19]: 22.3% | inhibition of growth at 10 µM [20]: 11.7% | inhibition of growth at 10 µM [21]: 55.9% | inhibition of growth at 10 µM [22]: 47.5% | inhibition of growth at 10 µM [23]: 32.7% | inhibition of growth at 10 µM [24]: 32.6% | inhibition of growth at 10 µM [25]: 41.4% | inhibition of growth at 10 µM [26]: 18.9% | inhibition of growth at 10 µM [27]: 47% | inhibition of growth at 10 µM [28]: 21.5% | inhibition of growth at 10 µM [29]: 43.7% | inhibition of growth at 10 µM [30]: 53.2% | inhibition of growth at 10 µM [31]: 42.1% | inhibition of growth at 10 µM [32]: 42.4% | inhibition of growth at 10 µM [33]: 37.5% | inhibition of growth at 10 µM [34]: 52.6% | inhibition of growth at 10 µM [35]: 13.3% | inhibition of growth at 10 µM [36]: 21.6% | inhibition of growth at 10 µM [37]: 37.1% | inhibition of growth at 10 µM [38]: 47.4% | inhibition of growth at 10 µM [39]: 43.5% | inhibition of growth at 10 µM [40]: 33.5% | inhibition of growth at 10 µM [41]: 51.1% | inhibition of growth at 10 µM [42]: 35.4% | inhibition of growth at 10 µM [43]: 44%
